# From ChEMBL document CHEMBL3593190, “Triterpenoids with Promoting Effects on the Differentiation of PC12 Cells from the Steamed Roots of Panax notoginseng” (J Nat Prod, 2015)
# Tests used:
# HL-60 = assay: Cytotoxicity against human HL60 cells; assay type: functional, cell-based
# SW480 = assay: Cytotoxicity against human SW480 cells; assay type: functional, cell-based
# MCF7 = assay: Cytotoxicity against human MCF7 cells; assay type: functional, cell-based
# PC-12 = assay: Neurotrophic activity in rat PC12 cells assessed as stimulation of NGF-induced neurite outgrowth at 10 uM after 72 hrs by phase-contrast microscopic analysis relative to control; assay type: functional
# Method in brief: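 PC12 cells kept in F12 with 12.5% horse serum and 2.5% FBS at 37 °C, 5% CO2, then seeded at 5 × 10^4 cells/mL on poly-L-lysine. After 24 h, medium switched to 10 μM compound (DMSO, final 0.05%) plus 5 ng/mL NGF; controls: no NGF, 5 ng/mL or 50 ng/mL NGF. After 72 h, phase-contrast scoring: neurite ≥ soma diameter; % neurite-bearing cells, ≥100 cells/view, 5 views/well.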
# [1] = Cytotoxicity against human […] cells; assay type: functional, cell-based
# A549 = assay: Cytotoxicity against human A549 cells; assay type: functional, cell-based
# Human alphaherpesvirus 2 = assay: Antiviral activity against HSV2; assay type: functional, organism-based
# Human alphaherpesvirus 1 = assay: Antiviral activity against HSV1; assay type: functional, organism-based
Structure (SMILES),IC50 (HL-60) [µM],IC50 (SW480) [µM],IC50 (MCF7) [µM],Activity (PC-12) [%],IC50 [1] [µM],IC50 (A549) [µM],EC50 (Human alphaherpesvirus 2) [µM],EC50 (Human alphaherpesvirus 1) [µM]
CC(C)=CCC[C@@](C)(O)[C@H]1CC[C@]2(C)[C@@H]1[C@H](O)C[C@@H]1[C@@]3(C)CC[C@H](O[C@@H]4O[C@H](CO)[C@@H](O)[C@H](O)[C@H]4O[C@@H]4O[C@H](CO)[C@@H](O)[C@H](O)[C@H]4O)C(C)(C)[C@@H]3CC[C@]12C,> 10,> 10,> 10,9.5,> 10,> 10,,
CC(C)(O)[C@@H](O)/C=C/[C@](C)(O)[C@H]1CC[C@]2(C)[C@@H]1[C@H](O)C[C@@H]1[C@@]3(C)CC[C@H](O[C@@H]4O[C@H](CO)[C@@H](O)[C@H](O)[C@H]4O[C@@H]4O[C@H](CO)[C@@H](O)[C@H](O)[C@H]4O)C(C)(C)[C@@H]3CC[C@]12C,> 10,> 10,> 10,8.2,> 10,> 10,,
CC(C)(O)[C@H](O)/C=C/[C@](C)(O)[C@H]1CC[C@]2(C)[C@@H]1[C@H](O)C[C@@H]1[C@@]3(C)CC[C@H](O[C@@H]4O[C@H](CO)[C@@H](O)[C@@H](O)[C@H]4O[C@@H]4O[C@H](CO)[C@@H](O)[C@H](O)[C@H]4O)C(C)(C)[C@@H]3CC[C@]12C,> 10,> 10,> 10,10.8,> 10,> 10,,
C/C(=C\[C@@H](O)[C@H](O)C(C)(C)O)[C@H]1CC[C@]2(C)[C@@H]1[C@H](O)C[C@@H]1[C@@]3(C)CC[C@H](O)C(C)(C)[C@@H]3[C@@H](O[C@@H]3O[C@H](CO)[C@@H](O)[C@H](O)[C@H]3O)C[C@]12C,> 10,> 10,> 10,9.9,> 10,> 10,,
C/C(=C/[C@H](O)[C@@H](O)C(C)(C)O)[C@H]1CC[C@]2(C)[C@@H]1[C@H](O)C[C@@H]1[C@@]3(C)CC[C@H](O)C(C)(C)[C@@H]3[C@@H](O[C@@H]3O[C@H](CO)[C@@H](O)[C@H](O)[C@H]3O)C[C@]12C,> 10,> 10,> 10,11.4,> 10,> 10,,
C/C(=C/[C@@H](O)[C@H](O)C(C)(C)O)[C@H]1CC[C@]2(C)[C@@H]1[C@H](O)C[C@@H]1[C@@]3(C)CC[C@H](O)C(C)(C)[C@@H]3[C@@H](O[C@@H]3O[C@H](CO)[C@@H](O)[C@H](O)[C@H]3O)C[C@]12C,> 10,> 10,> 10,10.9,> 10,> 10,,
CO[C@@H](/C=C(\C)[C@H]1CC[C@]2(C)[C@@H]1[C@H](O)C[C@@H]1[C@@]3(C)CC[C@H](O)C(C)(C)[C@@H]3[C@@H](O[C@@H]3O[C@H](CO)[C@@H](O)[C@H](O)[C@H]3O)C[C@]12C)[C@@H]1OC1(C)C,> 10,> 10,> 10,11.6,> 10,> 10,,
CO[C@@H](/C=C(\C)[C@H]1CC[C@]2(C)[C@@H]1[C@H](O)C[C@@H]1[C@@]3(C)CC[C@H](O[C@@H]4O[C@H](CO)[C@@H](O)[C@H](O)[C@H]4O[C@@H]4O[C@H](CO)[C@@H](O)[C@H](O)[C@H]4O)C(C)(C)[C@@H]3CC[C@]12C)[C@@H]1OC1(C)C,> 10,> 10,> 10,11.4,> 10,> 10,,
C/C(=C\C[C@H](O)C(C)(C)O)[C@H]1CC[C@]2(C)[C@@H]1[C@H](O)C[C@@H]1[C@@]3(C)CC[C@H](O)C(C)(C)[C@@H]3[C@@H](O[C@@H]3O[C@H](CO)[C@@H](O)[C@H](O)[C@H]3O)C[C@]12C,> 10,> 10,> 10,9.3,> 10,> 10,,
CC(C)=CCC[C@@](C)(O)[C@H]1CC[C@]2(C)[C@@H]1[C@H](O)C[C@@H]1[C@@]3(C)CC[C@H](O)C(C)(C)[C@@H]3[C@@H](O[C@@H]3O[C@H](CO)[C@@H](O)[C@H](O)[C@H]3O)C[C@]12C,> 10,> 10,> 10,8.5,> 10,> 10,,
C=C(CCC=C(C)C)[C@H]1CC[C@]2(C)[C@@H]1[C@H](O)C[C@@H]1[C@@]3(C)CC[C@H](O[C@@H]4O[C@H](CO)[C@@H](O)[C@H](O)[C@H]4O)C(C)(C)[C@@H]3CC[C@]12C,> 10,> 10,> 10,8.9,> 10,> 10,,
CC(=O)OC[C@H]1O[C@@H](O[C@H]2[C@H](O[C@H]3CC[C@]4(C)[C@H]5C[C@@H](O)[C@@H]6[C@@H]([C@@](C)(O)CCC=C(C)C)CC[C@@]6(C)[C@]5(C)CC[C@H]4C3(C)C)O[C@H](CO)[C@@H](O)[C@@H]2O)[C@H](O)[C@@H](O)[C@@H]1O,> 10,> 10,> 10,9.3,> 10,> 10,,
CC(=O)OC[C@H]1O[C@@H](O[C@H]2[C@H](O[C@H]3CC[C@]4(C)[C@H]5C[C@@H](O)[C@@H]6[C@@H]([C@](C)(O)CCC=C(C)C)CC[C@@]6(C)[C@]5(C)CC[C@H]4C3(C)C)O[C@H](CO)[C@@H](O)[C@@H]2O)[C@H](O)[C@@H](O)[C@@H]1O,> 10,> 10,> 10,13.4,> 10,> 10,,
CC(C)(O)CCC[C@@](C)(O)[C@H]1CC[C@]2(C)[C@@H]1[C@H](O)C[C@@H]1[C@@]3(C)CC[C@H](O)C(C)(C)[C@@H]3[C@@H](O[C@@H]3O[C@H](CO)[C@@H](O)[C@H](O)[C@H]3O)C[C@]12C,> 10,> 10,> 10,8.6,> 10,> 10,,
C=C(CCCC(C)(C)O)[C@H]1CC[C@]2(C)[C@@H]1[C@H](O)C[C@@H]1[C@@]3(C)CC[C@H](O)C(C)(C)[C@@H]3[C@@H](O[C@@H]3O[C@H](CO)[C@@H](O)[C@H](O)[C@H]3O)C[C@]12C,> 10,> 10,> 10,8.3,> 10,> 10,,
CC(C)=CCC[C@](C)(O)[C@H]1CC[C@]2(C)[C@@H]1[C@H](O)C[C@@H]1[C@@]3(C)CC[C@H](O[C@@H]4O[C@H](CO)[C@@H](O)[C@H](O)[C@H]4O[C@@H]4O[C@H](CO)[C@@H](O)[C@H](O)[C@H]4O[C@@H]4OC[C@@H](O)[C@H](O)[C@H]4O)C(C)(C)[C@@H]3CC[C@]12C,,,,,,,19.4,16.5
